# SR-BI uptake up – enhances SR-BI lipid uptake from DiI-HDL. CHO ldlA[mSR-BI] cells, DiI-HDL uptake fluorescence, 3 h; 100 = double the neutral-control signal. activation, % at 12.5 µM. 320,000 tested, 0.096% active;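 active = mean replicate activation of at least 60% and every replicate at or above 60%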;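 also: 0% = median plate neutral-control signal and 100% = twice that signal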
#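 Material: SR-BI-overexpressing, LDLR-lacking CHO cells; schedule: compound exposure 3 h, 37 °C; reagent: DiI-labelled HDL at 10 µg/mL final; technique: bottom-read fluorescence, 550/595 nm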
# SR-BI DiI inh – inhibitors of mouse SR-BI mediated HDL lipid uptake; Q61009; ldlA[mSR-BI] CHO cells, DiI-HDL uptake fluorescence, 3 h; inhibition, % at 12.5 µM; 320,000 tested, 0.96% active; AID 488896;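 active = mean replicate inhibition of at least 70% and a set share of replicates each scoring 70 or more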;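 also: 0% = median of neutral control wells and 100% = median of positive control wells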
# Target sequence (Q61009 whole entry, looked up): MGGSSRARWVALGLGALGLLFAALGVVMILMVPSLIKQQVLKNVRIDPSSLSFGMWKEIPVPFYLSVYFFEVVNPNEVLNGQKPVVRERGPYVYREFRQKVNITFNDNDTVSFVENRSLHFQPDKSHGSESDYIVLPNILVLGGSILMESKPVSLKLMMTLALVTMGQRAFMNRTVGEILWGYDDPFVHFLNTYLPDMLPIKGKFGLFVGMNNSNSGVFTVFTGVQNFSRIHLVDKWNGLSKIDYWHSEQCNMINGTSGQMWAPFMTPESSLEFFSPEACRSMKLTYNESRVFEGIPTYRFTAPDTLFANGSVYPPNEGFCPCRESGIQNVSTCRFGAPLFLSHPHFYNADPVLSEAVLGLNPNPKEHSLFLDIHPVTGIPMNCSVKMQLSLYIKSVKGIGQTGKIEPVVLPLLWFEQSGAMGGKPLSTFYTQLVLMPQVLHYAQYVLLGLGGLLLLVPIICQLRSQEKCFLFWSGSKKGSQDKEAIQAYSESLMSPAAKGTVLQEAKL
# Wnt bcat act – activators of Wnt/beta-catenin signaling | Wnt/beta-catenin reporter cell assay, activator, plate reader | activation, % at 9.35 µM | 300,000 tested, 1.2% active; in the data active = activation above about 30%, passing the limit was not always enough;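 also: 0% = neutral control wells and 100% = positive control wells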
# MITF TRPM1 HTS – increases MITF-driven TRPM1 promoter luciferase signal; SK-MEL-5 TRPM1-promoter luciferase, 24 h; % of positive control, neutral wells = 0; activation, % at 12.5 µM; 300,000 tested, 0.75% active; AID 588334;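 active = mean activation of at least 80% with every replicate also reaching 80%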;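 also: 0% = neutral control wells and 100% = parthenolide positive control wells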
# HSF-1 act – increases HSF-1 driven luciferase reporter signal; NIH3T3-HGL HSF-1 luciferase reporter, MG132, 8 h; 100% = twice DMSO control signal; AID 504408; 300,000 tested, 1.7% active; activation, % at 9 µM;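 active = mean replicate activation of at least 50% with a set share of replicates each reaching 50%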;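 also: 0% = median of the neutral control wells and 100% = twice that signal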
# * hit, by the source's call; ? = inconclusive; / = no result given. An excerpt weighted towards active compounds, which were near 3.6% of everything screened.
SMILES,SR-BI uptake up,SR-BI DiI inh,Wnt bcat act,MITF TRPM1 HTS,HSF-1 act
CCc1cc2c(nc1CC)CCCN2S(=O)(=O)c1ccc(C(F)(F)F)cc1,/,/,5,/,/
O=[N+]([O-])c1ccccc1/C=N/Nc1nc(N2CCCC2)nc(N2CCCC2)n1,-54,54,-1,-23,-1
COc1ccc(/C=C2\CC/C(=C\c3ccc(OC)c(OC)c3)C2=O)cc1OC,-1,10,7,-30,63*
C=CCO[C@H]1CN(C(=O)OC)[C@@H]2C[C@H]1Oc1ccccc12,/,/,2,/,/
CC(C)(C)c1nnc(NC(=O)c2ccc3c(c2)OCO3)s1,18,-18,?,121*,29
O=C(O)C(=O)Nc1nc(-c2ccc3c(c2)OCCO3)cs1,7,-7,6,0,-7
COc1ccc(NN=Nc2ccc([N+](=O)[O-])cc2)cc1,-34,34,8,99*,15
N#Cc1c(-c2ccc(Cl)cc2)ccn2nc(C3CCCCC3)nc12,-27,27,26,90*,24
CC(=O)C(/C=N/c1cc(-c2ccc(C)cc2)nn1-c1ccccc1)=C(\C)O,-37,37,38*,42,42
COc1ccc(NS(=O)(=O)c2cc(NC(=O)C(CC(C)C)NC(N)=O)ccc2N2CCOCC2)cc1 (stereo not given),10,-10,-3,0,/
COc1ccc(CCn2cnn3c(=O)c4ccccc4nc3c2=O)cc1OC,/,/,1,/,/
COc1ccc(C(=O)OCc2ccc(C)cc2)cc1S(=O)(=O)N1CCOCC1,-55,55,-4,14,/
c1ccc(-c2nnsc2-c2ccccc2)cc1,-20,20,1,8,0
Cc1ccccc1OCCC(=O)NNC(=O)c1ccccc1F,12,-12,-3,-4,/
Cn1cc([N+](=O)[O-])c(C(=O)Nc2ccc(C3CCCCC3)cc2)n1,-3,3,46*,-5,75*
NC1=NC(=O)/C(=C/c2cn(Cc3ccccc3)c3ccccc23)S1,-5,5,3,10,60*
CCN(CC)CCCn1c(=S)[nH]c2ncccc2c1=O,0,0,1,4,62*
N/C(=N\OC(=O)C1CCCCC1)c1cccc(Br)c1,6,-6,/,108*,34
Cc1cccc(Oc2coc3cc(OC(=O)c4cccs4)ccc3c2=O)c1,26,-26,/,9,59*
CC(=O)Nc1ccc(C(=O)COC(=O)C2CC2C)c(F)c1 (stereo not given),6,-6,42*,107*,/
O=C(/C=C/c1ccc(O)cc1)c1ccccc1,/,/,38*,69,84*
COc1cc(/C=C/C(=O)c2c(O)ccc3c(C)cc(=O)oc23)ccc1O,16,-16,/,-1,113*
Cc1ccc(S(=O)(=O)NNC(=O)c2cnn(-c3ccc(Cl)cc3)c2C(F)(F)F)cc1,7,-7,-1,-9,61*
O=C(Nc1nc2ccccc2[nH]1)c1ccc(Cl)cc1,-20,20,-3,-3,39
CN(C)S(=O)(=O)c1ccc(C(=O)NCCOc2ccccc2)cc1,-15,15,48*,63,?
SMILES,SR-BI uptake up,SR-BI DiI inh,Wnt bcat act,MITF TRPM1 HTS,HSF-1 act
Nc1nonc1-c1noc(COc2ccccc2Cl)n1,33,-33,43*,113*,37
CC(C)Nc1nc(Nc2ccc(C(N)=O)cc2)c2sccc2n1,/,/,6,/,/
O=[N+]([O-])c1ccc(Sc2cccc3cccnc23)c2cccnc12,-60,60,8,-36,110*
O=C(Nc1ccccc1)N1CC=C(c2ccc(F)cc2)CC1,-10,10,/,103*,33
CC(C)N(Cc1cn[nH]c1-c1ccc(-c2ccccc2)cc1)Cc1nccn1C,-9,9,-6,28,59*
CCc1ccc(C(O)c2ncc(-c3cccc4ccccc34)[nH]2)cc1 (stereo not given),/,/,0,/,/
CCOc1cc([N+](=O)[O-])cc(/C=N/NC(=O)c2c(-c3ccccc3)noc2C)c1O,-72,72*,/,-5,-19
O=C(CC1SC(=NCCc2ccccc2)N(/N=C/c2cccs2)C1=O)Nc1ccc(Cl)cc1 (stereo not given),-37,37,3,5,69*
Oc1[nH]c2ccc(Br)cc2c1N=NC(=S)NCC1CCCO1 (stereo not given),-15,15,-4,-29,-11
CC(C)(C)SCCNC(=O)/C=C/c1ccc(F)cc1,17,-17,12,20,6
Cc1cc(C)c(C)c(OCC(=O)O/N=C(\N)c2ccccn2)c1,-21,21,/,14,16
CC(C)OC(=O)c1ccc2nc3ccccc3nc2c1,-12,12,43*,6,42
CSc1cccc(NC(=O)CSc2ncccc2C(=O)Oc2cccc([N+](=O)[O-])c2)c1,-17,17,3,11,16
Cc1c(-c2nc(N)nc(Nc3ccccc3F)n2)oc2ccccc12,-42,42,/,122*,/
Cn1nc(C(C)(C)C)cc1C(=O)N1CCCCC1c1cc(C(=O)NCc2cccnc2)no1 (stereo not given),/,/,0,/,/
C[C@H](CO)N1C[C@H](C)[C@H](CN(C)S(=O)(=O)c2cn(C)cn2)Oc2ccc(NC(=O)Nc3ccc(C(F)(F)F)cc3)cc2CC1=O,2,-2,-5,-22,/
CC1(C)Cc2c(cnn2-c2ccccc2)C(=O)/C1=N\NC(=O)c1ccccc1N,-75,75*,/,27,11
CCN(CC)S(=O)(=O)c1ccc(N2CCN(S(=O)(=O)c3ccccc3)CC2)nc1,/,/,-3,-9,-8
N/C(=N\OC(=O)COc1cc(Cl)c(Cl)cc1Cl)c1ccncc1,/,/,4,/,22
Cc1ccc(CNC(=O)c2ccc(N3CCC4(CC3)CC(c3cccc(Br)c3)=NO4)c(NC(=O)c3ccc(Br)cc3)c2)cc1,-2,2,-5,-20,/
O=C(CCCc1ccccc1)NCCS(=O)(=O)N1CCN(c2ccccc2)CC1,/,/,-2,/,/
COc1cccc(S(=O)(=O)N(C)C[C@@H]2OCc3cn(nn3)CCCC(=O)N([C@@H](C)CO)C[C@H]2C)c1,/,/,-1,/,/
Cc1ccsc1/C=N/NC(=O)c1cccs1,-12,12,/,56,21
O=C1NC(=Nc2ccccc2)S/C1=C/c1cccs1,17,-17,51*,48,37
Cc1cc(C)c2c(=O)[nH][nH]c2n1,-41,41,0,4,/
Nc1ccc2nc(SCc3ccc([N+](=O)[O-])cc3)sc2c1,-10,10,3,19,98*
COc1cccc(C(=O)NC2CCCC2)c1,4,-4,1,6,70*
COc1cccc(NC(=O)CN(C)C(=O)c2cc3c(s2)CCC3)c1,/,/,-2,/,-11

# Screening results deposited in PubChem BioAssay by Broad Institute.
